Measured values published in ChEMBL document CHEMBL2311373, “Monocyclic β-lactams as antibacterial agents: facing antioxidant activity of N-methylthio-azetidinones” (2013).
Converted amounts (≈) assume the structure as drawn. The source made the active and inactive calls. The rule behind the calls is not given here.

Key:
[1] = Antioxidant activity assessed as Fe (II) equivalent of (TPTZ)2Fe3+ reducing activity after 4 mins by FRAP assay; type: functional
Method in brief: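 FRAP reagent made from TPTZ and FeCl₃ in aqueous acetate buffer. Reagent and diluted sample mixed in a cuvette; absorbance of the blue Fe²⁺ complex at 593 nm read exactly 4 min later at 25.0 °C. Four or five sample concentrations tested. Slope of absorbance vs concentration divided by the FeSO₄ standard slope gives activity in mmol equiv Fe²⁺.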

[2] = Antioxidant activity assessed as trolox equivalent of ABTS radical scavenging activity at pH 7.4 after 6 mins by TEAC assay; type: functional
Method in brief: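 ABTS radical cation preformed with K₂S₂O₈ in PBS, pH 7.4. Diluted radical solution mixed with sample dissolved in DMSO; absorbance at 734 nm read exactly 6 min later at 30.0 °C. A DMSO blank was run, and the Trolox standard was treated the same way and checked before each series. Activity is given as a ratio to Trolox with its standard error.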

[3] = Antioxidant activity assessed as resorcinol equivalent of peroxy radical scavenging activity at pH 2.2 by BR assay; type: functional
Method in brief: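 Briggs-Rauscher oscillating reaction thermostated at 25.0 °C. The resorcinol standard line was checked before each series. Relative antioxidant activity is taken from the sample and resorcinol concentrations that give the same effect.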

[4] = system: Radical scavenging activity; assay: Antioxidant activity assessed as trolox equivalent of DPPH radical scavenging activity after 15 mins by spectroscopic analysis; type: functional
Method in brief: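 Absorbance at 515 nm of methanolic DPPH radical read before (A₀) and 15 min after (Af) adding sample. Inhibition % = (1 − Af/A₀) × 100. Plots of % inhibition vs concentration were fitted with lines through the origin and compared with the Trolox standard.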

[5] = system: Radical scavenging activity; assay: Antioxidant activity assessed as trolox equivalent of DPPH radical scavenging activity by spectroscopic analysis; type: functional
[6] = system: Staphylococcus aureus; assay: Antibacterial activity against methicillin-resistant Staphylococcus aureus clinical isolates from cystic fibrosis patients assessed as growth inhibition by CLSI broth microdilution method
[7] = Antioxidant activity of the compound by voltammetric analysis; type: functional

Row | Compound | Activity [1] | Activity [2] | Activity [3] | Activity [4] | Activity [5] [µM] | MIC50 [6] [µg/mL] | MIC90 [6] [µg/mL] | Activity [7] | MIC [6] [µg/mL]
1 | CCOCOc1c(OC)cc(C(=O)O[C@H](C)[C@H]2C(=O)N(SC)[C@@H]2OC(C)=O)cc1OC | inactive | inactive | 0.7 µM | inactive |  |  |  |  | 
2 | O=C1O[C@H]([C@@H](O)CO)C(O)=C1O |  |  |  |  | 1100 |  |  |  | 
3 | CSN1C(=O)[C@H]([C@@H](C)O)[C@H]1OC(C)=O | inactive | inactive | inactive | inactive |  | 64 (≈ 292 µM) | > 128 |  | 
4 | CC(O[Si](C)(C)C(C)(C)C)[C@H]1C(=O)N/C1=C\C(=O)Sc1ccccc1 (stereo partly drawn) |  |  |  |  |  |  |  | inactive | 
5 | CSN1C(=O)[C@H]([C@@H](C)O)[C@H]1SC(C)=O | inactive | inactive | inactive | inactive |  | 64 (≈ 272 µM) | 128 (≈ 544 µM) |  | 
6 | CSN1C(=O)[C@H]([C@@H](C)OC(=O)c2ccc(O)c(O)c2)[C@H]1OC(C)=O | 1.91 mmol | 1.23 mmol | 0.38 µM | 1.96 mmol |  | 128 (≈ 360 µM) | > 128 |  | 
7 | COc1cc(C(=O)O[C@H](C)[C@H]2C(=O)N(SC)[C@@H]2OC(C)=O)cc(OC)c1O | 0.19 mmol | 0.037 mmol | 1.8 µM | 0.0091 mmol |  | 64 (≈ 160 µM) | 128 (≈ 320 µM) |  | 
8 | CSN1CCC1=O |  |  |  |  |  |  |  | inactive | 
9 | CSN1C(=O)[C@H]([C@@H](C)OC(=O)/C=C/c2ccc(O)c(O)c2)[C@H]1OC(C)=O | 1.98 mmol | 0.98 mmol | 1.95 µM | 1.23 mmol |  | 64 (≈ 168 µM) | 64 (≈ 168 µM) |  | 
10 | CC(=O)SC1CC(=O)N1 (stereo not drawn) | inactive | inactive | inactive | inactive |  | 32 (≈ 220 µM) | 64 (≈ 441 µM) | inactive | 
11 | CO/N=C(\C(=O)N[C@@H]1C(=O)N2C(C(=O)O)=C(CSc3nc(=O)c(O)nn3C)CS[C@H]12)c1csc(N)n1 [CEFTRIAXONE] |  |  |  |  |  | 8 (≈ 14.4 µM) | > 128 |  | 
12 | CO/N=C(\C(=O)N[C@@H]1C(=O)N2C(C(=O)O)=C(COC(C)=O)CS[C@H]12)c1csc(N)n1 [CEFOTAXIME] |  |  |  |  |  | 128 (≈ 281 µM) | > 128 |  | 
13 | CSN1C(=O)CC1SC(C)=O (stereo not drawn) | inactive | inactive | inactive | inactive |  | 16 (≈ 83.6 µM) | 32 (≈ 167 µM) |  | 16 (≈ 83.6 µM)
14 | VITAMIN E |  |  |  |  | 500 |  |  |  | 
15 | CSN1C(=O)C[C@@H]1OC(C)=O | inactive | inactive | inactive | inactive |  | 32 (≈ 183 µM) | 64 (≈ 365 µM) |  | 32 (≈ 183 µM)
